{
  "source": "paper PMC9539578",
  "about": "(Basic & Clinical Pharmacology & Toxicology, 2022)",
  "molecules": {"B1": {"name": "human GPR15L(25–81) peptide (ligand)", "peptide": "KRRPAKAWSGRRTRLCCHRVPSPNSTNLKGHHVRLCKPCKLEPEPRLWVVPGALPQV"}, "B2": {"name": "human GPR15L(71–81) peptide (peptide)", "peptide": "LWVVPGALPQV"}},
  "key": {"GPR15 receptor (Gi/o)": {"molecular_target": "T1, GPR15 receptor (Gi/o) (Homo sapiens, UniProt P49685)", "T1 sequence (P49685 1-360)": "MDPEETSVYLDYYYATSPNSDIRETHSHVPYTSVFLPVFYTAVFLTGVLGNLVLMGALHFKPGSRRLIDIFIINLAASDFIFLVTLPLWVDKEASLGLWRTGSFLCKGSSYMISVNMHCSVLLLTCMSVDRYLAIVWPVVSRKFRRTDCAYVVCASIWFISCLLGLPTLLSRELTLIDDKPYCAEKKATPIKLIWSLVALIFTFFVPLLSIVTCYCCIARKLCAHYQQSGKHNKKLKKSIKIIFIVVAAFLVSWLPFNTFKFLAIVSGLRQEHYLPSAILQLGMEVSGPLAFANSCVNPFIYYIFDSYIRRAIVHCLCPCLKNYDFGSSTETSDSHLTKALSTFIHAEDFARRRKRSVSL", "experiment": "HTRF Gi cAMP assay", "format": "cell-based", "how_it_was_run": "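HEK293A cells stably expressing human GPR15 (G418-selected) were harvested non-enzymatically. Where stated, cells were pretreated 24 h with PTX 100 ng/ml. 4000 cells/well in HBSS/20 mM HEPES/1 mM CaCl2/1 mM MgCl2/100 μM IBMX, pH 7.4, were mixed with threefold-diluted peptide in ligand buffer containing 3 μM forskolin, 30 min at room temperature. HTRF cAMP detection ran 1 h in the dark. Standard-curve cAMP was normalized to forskolin and given a four-parameter EC50 fit; triplicates, 3–5 experiments.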"}, "GPR15 receptor / Gi3": {"molecular_target": "GPR15 receptor / Gi3 (Homo sapiens, UniProt P49685)", "sequence (P08753 2-354 partner limits assumed, one chain of several)": "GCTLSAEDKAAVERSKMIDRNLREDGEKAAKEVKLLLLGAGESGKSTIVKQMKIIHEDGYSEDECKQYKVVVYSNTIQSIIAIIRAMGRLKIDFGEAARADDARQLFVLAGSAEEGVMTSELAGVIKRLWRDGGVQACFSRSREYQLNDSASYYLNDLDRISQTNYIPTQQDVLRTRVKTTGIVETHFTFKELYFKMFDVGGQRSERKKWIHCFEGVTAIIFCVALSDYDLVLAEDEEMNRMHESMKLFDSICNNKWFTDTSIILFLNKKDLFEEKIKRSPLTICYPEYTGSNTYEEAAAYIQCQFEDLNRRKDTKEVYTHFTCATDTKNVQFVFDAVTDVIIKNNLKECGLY", "sequence (P62873 2-340 partner limits assumed, one chain of several)": "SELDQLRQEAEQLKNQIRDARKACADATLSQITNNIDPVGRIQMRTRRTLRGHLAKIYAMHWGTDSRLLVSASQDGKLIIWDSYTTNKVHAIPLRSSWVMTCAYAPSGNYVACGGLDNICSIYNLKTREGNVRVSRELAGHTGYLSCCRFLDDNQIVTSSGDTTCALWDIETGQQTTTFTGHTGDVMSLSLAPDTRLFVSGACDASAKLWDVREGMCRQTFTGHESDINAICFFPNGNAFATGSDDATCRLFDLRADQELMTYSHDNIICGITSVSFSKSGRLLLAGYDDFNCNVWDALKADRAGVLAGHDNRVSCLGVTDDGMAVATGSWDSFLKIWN", "sequence (P59768 2-68 partner limits assumed, one chain of several)": "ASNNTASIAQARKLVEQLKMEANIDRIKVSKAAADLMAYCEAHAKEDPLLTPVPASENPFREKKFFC", "experiment": "BRET G protein activation assay, Gi3", "format": "cell-based, human (GPR15); rat (Gi3)", "how_it_was_run": "(§1)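 HEK293A cells transfected 20–24 h before assay with GPR15 (1.26 μg), Venus(155–239)-Gβ1, Venus(1–155)-Gγ2 and masGRK3ct-Nluc (0.21 μg each), and an optimized amount of the Gα DNA. Cells were given furimazine (1:250) for 3 min, then rising agonist concentrations. BRET ratio is 535/475 nm emission. Emax per concentration was buffer-corrected, normalized to the maximum, and fitted with a four-parameter model. 3–5 independent experiments, 2–3 replicates.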"}, "GPR15 receptor / GoB": {"molecular_target": "GPR15 receptor / GoB (Homo sapiens, UniProt P49685)", "sequence (P09471 2-354 isoform P09471-2 partner limits assumed, one chain of several)": "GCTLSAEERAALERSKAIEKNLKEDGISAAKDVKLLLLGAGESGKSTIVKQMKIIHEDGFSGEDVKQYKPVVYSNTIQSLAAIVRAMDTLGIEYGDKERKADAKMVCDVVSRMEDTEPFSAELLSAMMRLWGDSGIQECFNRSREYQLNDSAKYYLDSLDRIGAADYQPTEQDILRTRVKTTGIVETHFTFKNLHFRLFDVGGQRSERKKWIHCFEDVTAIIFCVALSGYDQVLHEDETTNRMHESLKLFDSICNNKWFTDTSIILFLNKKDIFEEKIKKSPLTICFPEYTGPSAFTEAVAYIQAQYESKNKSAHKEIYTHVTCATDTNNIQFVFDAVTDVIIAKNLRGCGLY", "sequence (P62873 2-340 partner limits assumed, one chain of several)": "as the sequence (P62873 2-340 partner limits assumed, one chain of several) above", "sequence (P59768 2-68 partner limits assumed, one chain of several)": "as the sequence (P59768 2-68 partner limits assumed, one chain of several) above", "experiment": "BRET G protein activation assay, GoB", "format": "cell-based", "how_it_was_run": "as §1"}, "GPR15 receptor / GoA": {"molecular_target": "GPR15 receptor / GoA (Homo sapiens, UniProt P49685)", "sequence (P09471 2-354 partner limits assumed, one chain of several)": "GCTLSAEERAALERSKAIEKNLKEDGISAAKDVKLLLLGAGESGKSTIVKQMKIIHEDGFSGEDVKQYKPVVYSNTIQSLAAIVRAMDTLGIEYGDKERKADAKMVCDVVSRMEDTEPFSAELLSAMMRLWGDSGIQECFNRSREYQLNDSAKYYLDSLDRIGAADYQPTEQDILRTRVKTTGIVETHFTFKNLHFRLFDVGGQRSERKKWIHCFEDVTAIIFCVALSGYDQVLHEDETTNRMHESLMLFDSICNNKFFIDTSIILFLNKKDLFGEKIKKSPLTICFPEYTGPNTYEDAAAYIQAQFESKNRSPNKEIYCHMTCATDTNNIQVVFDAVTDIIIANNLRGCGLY", "sequence (P62873 2-340 partner limits assumed, one chain of several)": "as the sequence (P62873 2-340 partner limits assumed, one chain of several) above", "sequence (P59768 2-68 partner limits assumed, one chain of several)": "as the sequence (P59768 2-68 partner limits assumed, one chain of several) above", "experiment": "BRET G protein activation assay, GoA", "format": "cell-based", "how_it_was_run": "as §1"}, "GPR15 receptor / Gi2": {"molecular_target": "GPR15 receptor / Gi2 (Homo sapiens, UniProt P49685)", "sequence (P04897 2-355 partner limits assumed, one chain of several)": "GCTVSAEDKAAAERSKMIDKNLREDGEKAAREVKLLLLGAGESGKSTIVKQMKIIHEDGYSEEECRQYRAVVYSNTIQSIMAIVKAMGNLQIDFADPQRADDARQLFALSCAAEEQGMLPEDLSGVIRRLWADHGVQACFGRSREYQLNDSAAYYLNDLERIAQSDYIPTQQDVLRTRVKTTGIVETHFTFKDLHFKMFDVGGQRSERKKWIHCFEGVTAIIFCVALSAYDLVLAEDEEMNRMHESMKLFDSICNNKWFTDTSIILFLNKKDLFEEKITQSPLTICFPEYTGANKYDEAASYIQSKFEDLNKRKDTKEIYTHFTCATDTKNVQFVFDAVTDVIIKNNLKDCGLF", "sequence (P62873 2-340 partner limits assumed, one chain of several)": "as the sequence (P62873 2-340 partner limits assumed, one chain of several) above", "sequence (P59768 2-68 partner limits assumed, one chain of several)": "as the sequence (P59768 2-68 partner limits assumed, one chain of several) above", "experiment": "BRET G protein activation assay, Gi2", "format": "cell-based, human (GPR15); rat (Gi2)", "how_it_was_run": "as §1"}, "GPR15 receptor / Gi1": {"molecular_target": "GPR15 receptor / Gi1 (Homo sapiens, UniProt P49685)", "sequence (P10824 2-354 partner limits assumed, one chain of several)": "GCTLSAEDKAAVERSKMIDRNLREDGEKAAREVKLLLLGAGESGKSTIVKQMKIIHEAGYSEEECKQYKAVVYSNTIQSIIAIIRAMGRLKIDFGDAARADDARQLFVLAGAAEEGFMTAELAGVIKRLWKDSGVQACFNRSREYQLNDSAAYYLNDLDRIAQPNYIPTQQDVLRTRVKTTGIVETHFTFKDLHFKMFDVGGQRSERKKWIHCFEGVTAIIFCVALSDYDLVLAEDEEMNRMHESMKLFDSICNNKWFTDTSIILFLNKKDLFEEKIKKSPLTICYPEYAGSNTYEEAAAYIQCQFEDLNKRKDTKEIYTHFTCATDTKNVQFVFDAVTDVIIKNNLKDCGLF", "sequence (P62873 2-340 partner limits assumed, one chain of several)": "as the sequence (P62873 2-340 partner limits assumed, one chain of several) above", "sequence (P59768 2-68 partner limits assumed, one chain of several)": "as the sequence (P59768 2-68 partner limits assumed, one chain of several) above", "experiment": "BRET G protein activation assay, Gi1", "format": "cell-based, human (GPR15); rat (Gi1)", "how_it_was_run": "as §1"}, "[1]": {"system": "muscarinic acetylcholine receptors", "experiment": "HTRF Gq IP1 assay, positive control", "format": "cell-based", "settings": "endogenous receptors (mAChR1, mAChR3 and mAChR5) in HEK293A cells", "how_it_was_run": "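Carbachol, added at 2× final concentration in HBSS/20 mM HEPES/1 mM CaCl2/1 mM MgCl2/0.01% pluronic acid, pH 7.4, acted on 20 000 HEK293A-GPR15 cells/well with 30 mM LiCl for 30 min at 37 °C. HTRF IP1 detection ran 1 h in the dark at room temperature (665/615 nm). IP1 from a standard curve, buffer-corrected and normalized to the carbachol maximum; 3–5 experiments in triplicate.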"}, "β2‐adrenergic receptor": {"system": "β2‐adrenergic receptor", "experiment": "HTRF Gs cAMP assay, positive control", "format": "cell-based", "settings": "endogenous receptor in HEK293A cells", "how_it_was_run": "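Run like the Gi cAMP assay without forskolin. HEK293A-GPR15 cells in HBSS/HEPES buffer with 100 μM IBMX, pH 7.4, were stimulated with isoproterenol via the endogenous β2-adrenergic receptor, 30 min at room temperature. HTRF cAMP detection ran 1 h in the dark (665/615 nm). cAMP from a standard curve, buffer-corrected and normalized to the isoproterenol maximum; 3–5 experiments in triplicate.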"}, "[2]": {"molecular_target": "T2, G protein-coupled receptor 15 (GPR15) (human) (UniProt P49685)", "T2 sequence": "T1 sequence (P49685 1-360)"}},
  "note": "Structures can show the parent of a compound that is named as a salt. Where a SMILES comes first, the peptide text is derived from it.",
  "data": [
    {"molecule": "CC(C)C[C@H](NC(=O)[C@H](C)NC(=O)CNC(=O)[C@@H]1CCCN1C(=O)[C@@H](NC(=O)[C@@H](NC(=O)[C@H](Cc1c[nH]c2ccccc12)NC(=O)[C@@H](N)CC(C)C)C(C)C)C(C)C)C(=O)N1CCC[C@H]1C(=O)N[C@@H](CCC(N)=O)C(=O)N[C@H](C(=O)O)C(C)C", "note": "[GPR15L(71–81)] (H-LWVVPGALPQV-OH)", "values": [
      {"measurement": "EC50", "setting": "GPR15 receptor (Gi/o)", "result": 407, "unit": "nM"},
      {"measurement": "EC50", "setting": "GPR15 receptor / Gi3", "result": 912, "unit": "nM"},
      {"measurement": "EC50", "setting": "GPR15 receptor / GoB", "result": 2510, "unit": "nM"},
      {"measurement": "EC50", "setting": "GPR15 receptor / GoA", "result": 3020, "unit": "nM"},
      {"measurement": "EC50", "setting": "GPR15 receptor / Gi2", "result": 1700, "unit": "nM"},
      {"measurement": "EC50", "setting": "GPR15 receptor / Gi1", "result": 724, "unit": "nM"}
    ]},
    {"molecule": "C[N+](C)(C)CCOC(N)=O", "note": "[carbachol, carbamoylcholine chloride]", "values": [
      {"measurement": "IP1 level", "setting": "[1]", "result": "robust IP1 level increase"}
    ]},
    {"molecule": "CC(C)NCC(O)c1ccc(O)c(O)c1", "note": "(stereo not drawn) [isoproterenol, isoproterenol bitartrate salt]", "values": [
      {"measurement": "cAMP level", "setting": "β2‐adrenergic receptor", "result": "robust cAMP level increase"}
    ]},
    {"molecule": "pertussis toxin [PTX]", "values": [
      {"measurement": "inhibition of cAMP production in presence of PTX", "setting": "GPR15 receptor (Gi/o); hGPR15-HEK293A, PTX 100 ng/ml for 24 h", "result": "inhibition could be eliminated"}
    ]},
    {"molecule": "B1", "values": [
      {"measurement": "pEC50, BRET G protein activation assay, Gi1", "setting": "[2]", "result": 7.79},
      {"measurement": "pEC50, BRET G protein activation assay, Gi2", "setting": "[2]", "result": 7.14},
      {"measurement": "pEC50, BRET G protein activation assay, Gi3", "setting": "[2]", "result": 7.69},
      {"measurement": "pEC50, BRET G protein activation assay, GoA", "setting": "[2]", "result": 7.28},
      {"measurement": "pEC50, BRET G protein activation assay, GoB", "setting": "[2]", "result": 7.54}
    ]},
    {"molecule": "B2", "values": [
      {"measurement": "pEC50, BRET G protein activation assay, Gi1", "setting": "[2]", "result": 6.14},
      {"measurement": "pEC50, BRET G protein activation assay, Gi2", "setting": "[2]", "result": 5.77},
      {"measurement": "pEC50, BRET G protein activation assay, Gi3", "setting": "[2]", "result": 6.04},
      {"measurement": "pEC50, BRET G protein activation assay, GoA", "setting": "[2]", "result": 5.52}
    ]}
  ]
}
